According to PubChem BioAssay AID504383 (The Scripps Research Institute Molecular Screening Center, 2011):
Among all 2,500 compounds or so, about 1,200 (48%) were called active. So high a share suggests a set chosen from earlier hits. Some of the results follow. A number with no mark means an inactive call.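 The calls were made as follows: active = mean activation above the low control average plus 3 SD, as set in the primary screen (cut at about 12% in these data); inactive = the rest.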

Target: Troponin I, cardiac muscle (Homo sapiens) + Troponin T, cardiac muscle (Homo sapiens) + Troponin C, slow skeletal and cardiac muscles (Homo sapiens) (UniProt P19429+P45379+P63316)
Assay: calcium sensitizers of cardiac thin filaments – biochemical, IANBD-TnC fluorescence, triplicate, confirmation (AID 504383);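 also: 0% = DMSO at 0.472 mM calcium and 100% = DMSO at 2.9 mM calcium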
Settings: IANBD-labeled cardiac RTF, Ca2+ sensitivity fluorescence; at 7.2 µM; stronger effect = higher value; scaled from EC20 to saturating calcium; tested at EC20 calcium, 0.472 mM
In short: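 Assay system: labelled regulated thin filament protein complex; schedule: 15 min compound incubation with filaments at 25 °C; benchmarks: low control EC20 calcium, high control EC100 calcium; reagent: Ca2+ 0.472 mM, EC20 level; doses: one dose, 7.2 µM nominal; evaluation: fluorescence gain scaled between EC20 and EC100 calcium controls; signal: filament fluorescence intensity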

Question: `CCCN1C(=O)/C(=C/c2ccc(N3CCOCC3)cc2)NC1=S` was tested. Which activation did it give?
Answer: The activation was 217% (active).

Question: How did the activation turn out when `Cc1nnc(-c2ccccc2)c(=O)n1/N=C/c1c(O)ccc2ccccc12` was run?
Answer: The activation was 5.78%.

Question: With `Cn1c2c(c(=O)n(C)c1=O)C(C(F)(F)F)(C(F)(F)F)N=C(CCC1CCCCC1)N2` as the molecule, how does the activation read?
Answer: The activation was 9.24%.

Question: With `CS(=O)(=O)c1ccc(C(=O)OCC(=O)Nc2cccnc2Cl)cc1[N+](=O)[O-]` as the molecule, how does the activation read?
Answer: The activation was 13.1% (active).

Question: `O=c1oc2cc(O)ccc2cc1-c1nc2c(s1)CCc1ccccc1-2` was tested. Which activation did it give?
Answer: Its activation is 7.71%.

Question: Which activation does the source give for `COC(=O)C1CCN(C(=O)CN2C(=O)c3ccccc3S2(=O)=O)CC1` here?
Answer: The activation was 2170% (active).

Question: How did the activation turn out when `CN(C)C(=O)CN1C(=O)C2CCCCN2C(=O)c2ccccc21` (centres undefined) was run?
Answer: Its activation is 9.05%.

Question: `O=c1c2ccccc2cnn1Cc1n[nH]c(=S)n1-c1ccccc1Cl` was tested. Which activation did it give?
Answer: The activation was 16.3% (active).

Question: For `COc1cc2nc(/C=C/c3ccc(N(C)C)cc3)sc2cc1SC`, which activation is on record?
Answer: Its activation is -0.52%.

Question: Which activation does the source give for `CCN(CC)c1ccc2cc(-c3nc4ccccc4n3C)c(=O)oc2c1` here?
Answer: Its activation is 6.19%.

Question: `COc1ccc(C(=O)/C=C/c2ccc(N(C)C)cc2)c(OC)c1` was tested. Which activation did it give?
Answer: The activation was 7.89%.

Question: For `CN(C)NC(=S)Nc1ccc(S(=O)(=O)N2CCCCC2)cc1`, which activation is on record?
Answer: Its activation is 19.8% (active).

Question: Which activation does the source give for `CCOc1ccc(-c2nc3scc(-c4cccs4)c3c(=O)[nH]2)cc1` here?
Answer: The activation was 54.4% (active).

Question: For `COc1ccc(OC)c(-n2nnnc2SCC(=O)NCCc2ccccc2)c1`, which activation is on record?
Answer: The activation was 12.5% (active).

Question: How did the activation turn out when `CCOC(=O)C1=C(C)N(CCCCCC(=O)O)C(=O)NC1c1ccccc1Cl` (centres undefined) was run?
Answer: The activation was 6.32%.

Question: Which activation does the source give for `O=C(c1ccccc1)N1C(=O)C(c2ccccc2)Oc2ccccc21` (centres undefined) here?
Answer: Its activation is 1.2%.

Question: For `O=C(N/N=C/c1sc(N2CCOCC2)nc1-c1ccccc1)c1cccc(S(=O)(=O)N2CCCC2)c1`, which activation is on record?
Answer: The activation was 3.15%.

Question: `O[C@@H]1CN(C2CCCCC2)CC[C@H]1N1CCN(CCc2ccccc2)CC1` was tested. Which activation did it give?
Answer: The activation was 18.1% (active).

Question: For `CC(C)(ONC(=O)Nc1ccccc1Cl)C(=O)O`, which activation is on record?
Answer: The activation was 833% (active).

Question: With `Cc1cccc(C)c1-n1c(C)nn(-c2ncc(C(F)(F)F)cc2Cl)c1=O` as the molecule, how does the activation read?
Answer: Its activation is 2.27%.

Question: Which activation does the source give for `O=C(Cn1cc(/C=N/NC(=O)c2cccc3ccccc23)c2ccccc21)Nc1ccc(F)cc1` here?
Answer: The activation was 56.1% (active).

Question: With `CN1CC=C2C(C#N)=C(N)C(C#N)(C#N)C(CCc3ccccc3)C2C1` (centres undefined) as the molecule, how does the activation read?
Answer: Its activation is 46% (active).

Question: How did the activation turn out when `C=CCOc1ccc(CNc2ccc3[nH]c(=O)[nH]c3c2)cc1OCC` was run?
Answer: The activation was 25% (active).

Question: `CN1C2CCC1/C(=C/c1cccn1C)C(=O)/C2=C\c1cccn1C` was tested. Which activation did it give?
Answer: The activation was 9.37%.

Question: With `C=CCN1C(=O)[C@@H]2Cc3c([nH]c4ccccc34)C(c3ccc(O)cc3)N2C1=S` (some centres undefined) as the molecule, how does the activation read?
Answer: Its activation is 4.94%.

Question: How did the activation turn out when `O=C(NCc1ccc(F)cc1)c1cccc2c1C(=O)c1ccc(N3CCC(Cc4ccccc4)CC3)cc1S2(=O)=O` was run?
Answer: Its activation is 4.35%.

Question: With `COc1ccc(N=Nc2nc3cc(Br)c(Br)cc3n2C)c(OC)c1` as the molecule, how does the activation read?
Answer: Its activation is 2020% (active).

Question: For `COC1=C/C(=C/c2c(N)n3c(nc2=O)sc2cc(S(C)(=O)=O)ccc23)C=CC1=O`, which activation is on record?
Answer: Its activation is 10.2%.

Question: How did the activation turn out when `Cn1cc(Cl)c(-c2nc3ccccc3[nH]2)n1` was run?
Answer: Its activation is 20.4% (active).

Question: With `CC(C)C(=O)COc1c2occc2cc2ccc(=O)oc12` as the molecule, how does the activation read?
Answer: Its activation is 1.65%.

Question: Which activation does the source give for `O=C1Nc2ccccc2/C1=C/c1cnc(-c2ccccc2)[nH]1` here?
Answer: The activation was 92.3% (active).

Question: Which activation does the source give for `Nc1c(S(=O)(=O)c2ccccc2)c2nc3ccccc3nc2n1/N=C/c1ccco1` here?
Answer: Its activation is 4.69%.

Question: Which activation does the source give for `O=C(NC(=S)NCCN1CCOCC1)c1ccc(F)cc1` here?
Answer: Its activation is 72.6% (active).

Question: `Cc1nn(-c2ccccc2)c(Cl)c1C(=O)NC1CCCCC1` was tested. Which activation did it give?
Answer: The activation was 20.7% (active).

Question: How did the activation turn out when `CC1(C)C([N+](=O)[O-])C(c2ccc(F)cc2)NC(c2ccc(F)cc2)C1[N+](=O)[O-]` (centres undefined) was run?
Answer: Its activation is 1.97%.

Question: For `O=C1NC(=Nc2ccccc2Cl)S/C1=C\c1cc([N+](=O)[O-])ccc1O`, which activation is on record?
Answer: Its activation is 20.8% (active).

Question: With `Cc1cc(C)nc(NS(=O)(=O)c2ccc(NC(=O)CSc3nc4ccccc4[nH]3)cc2)n1` as the molecule, how does the activation read?
Answer: Its activation is 8.08%.

Question: How did the activation turn out when `CC(=O)Nc1ccc(S(=O)(=O)NCCC(=O)OCC(=O)c2cc(C)ccc2C)cc1` was run?
Answer: Its activation is 10.1%.

Question: For `C=CCNC(=O)c1cccc2c1C(=O)c1ccc(N3CCCC3)cc1S2(=O)=O`, which activation is on record?
Answer: Its activation is 6.98%.

Question: With `O=C(Nc1ccc(Cl)c(Cl)c1)Nc1ccc([N+](=O)[O-])cn1` as the molecule, how does the activation read?
Answer: Its activation is 28.5% (active).

Question: For `O=C(COC(=O)/C=C/c1ccccc1[N+](=O)[O-])NNC(=O)c1ccc(F)cc1`, which activation is on record?
Answer: The activation was 9.23%.

Question: With `CC/C(=C/c1sc2ccccc2[n+]1CC)SC` as the molecule, how does the activation read?
Answer: Its activation is 2.73%.

Question: How did the activation turn out when `CC(C)(C)C(=O)/C=c1\s/c(=C\c2ccc(-c3ccc([N+](=O)[O-])cc3)o2)c(=O)n1CC(=O)NC(N)=O` was run?
Answer: Its activation is 46.3% (active).

Question: Which activation does the source give for `CC(=O)N(c1ccccc1)C1SC(=O)N(c2ccccc2)C1=O` (centres undefined) here?
Answer: Its activation is 9.18%.

Question: For `O=C(c1ccc(=O)[nH]c1)N(Cc1ccco1)C1(C(=O)NC2CCCCC2)CCCCC1`, which activation is on record?
Answer: The activation was 8.99%.

Question: With `N#C/C(=C\C=C\c1ccccc1)c1nc(-c2ccc3c(c2)OCO3)cs1` as the molecule, how does the activation read?
Answer: The activation was 7.13%.

Question: With `CCCCOc1cccc(C2C(C(=O)c3cccs3)=C(O)C(=O)N2Cc2cccnc2)c1` (centres undefined) as the molecule, how does the activation read?
Answer: The activation was -3.36%.

Question: Which activation does the source give for `CC1(C)CC2CC(C)(CN2CC(=O)C(C#N)c2ccccc2)C1` (centres undefined) here?
Answer: Its activation is 7.07%.

Question: `CSc1ccc(C2C(C(=O)c3ccco3)=C(O)C(=O)N2c2nnc(SC)s2)cc1` (centres undefined) was tested. Which activation did it give?
Answer: Its activation is 29.2% (active).

Question: For `N#Cc1c(N)oc(-c2ccccc2)c1-c1ccccc1`, which activation is on record?
Answer: Its activation is 23.9% (active).

Question: `O=C(CSc1nc2ncc(Br)cc2[nH]1)c1cccc([N+](=O)[O-])c1` was tested. Which activation did it give?
Answer: Its activation is 64% (active).

Question: With `CC(=O)NC(CCS(C)(=O)=O)C(=O)Nc1cc(C)on1` (centres undefined) as the molecule, how does the activation read?
Answer: Its activation is 15.8% (active).

Question: With `N#Cc1cccc(NC(=S)Nc2ccccc2)c1` as the molecule, how does the activation read?
Answer: The activation was 6.24%.

Question: How did the activation turn out when `CCOc1ccc(N(C)c2ccc(/C=C3/SC(=S)NC3=O)cc2)cc1` was run?
Answer: Its activation is 20.5% (active).

Question: Which activation does the source give for `Cc1cccc(NC(=O)Cn2cnc3ccc(S(=O)(=O)N4CCC(C)CC4)cc3c2=O)n1` here?
Answer: Its activation is 8.56%.

Question: `CCN=C(NC#N)SCc1c(F)cccc1Cl` was tested. Which activation did it give?
Answer: The activation was 11.4%.

Question: How did the activation turn out when `CN(CC(=O)NCc1ccco1)S(=O)(=O)c1cccc2cccnc12` was run?
Answer: The activation was 32.8% (active).

Question: For `O=C(c1cnc2ccccc2n1)N1CCN(c2ccc(C(F)(F)F)cn2)CC1`, which activation is on record?
Answer: Its activation is 32.8% (active).

Question: With `O=C(NN=Cc1c(O)ccc2ccccc12)c1ccncc1` as the molecule, how does the activation read?
Answer: The activation was 9.86%.
